Test results reported in article PMC10500653 (ACS Omega, 2023).
Like-named read-outs stand apart in the source and are kept apart here.

Columns and labels:
[1] = system: HepG2 hepatocellular carcinoma cell line; assay: Cytotoxicity assay; type: cell-based, human; conditions: for IC50: Homo sapiens, HepG2, 48 h; for Cytotoxic activity IC50, HepG2: 48 h, MTT
Summary of the method: (§1)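 Cells were pre-plated in medium, then an equal volume of medium holding serial dilutions of the test compound was added to reach the final concentrations. Controls were DMSO (negative) and etoposide and/or doxorubicin (positive). Plates were incubated a further 48 h and surviving cells were counted by MTT. IC50 is the concentration giving 50% growth inhibition relative to the DMSO control.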

[2] = system: A549 lung carcinoma cell line; assay: Cytotoxicity assay; type: cell-based, human; conditions: for IC50: Homo sapiens, A549, 48 h
Summary of the method: as §1

Cytotoxicity assay = type: cell-based; conditions: human, MRC-5 normal embryonic lung cells
Summary of the method: as §1

[3] = system: T47D hormone-dependent breast cancer; assay: Cytotoxicity assay; type: cell-based; conditions: Homo sapiens, 48 h, read-out: Cytotoxic activity IC50, T47D
Summary of the method: as §1

[4] = system: MDA-MB-231 hormone-independent breast cancer; assay: Cytotoxicity assay; type: cell-based; conditions: Homo sapiens, MDA-MB-231, 48 h, read-out: Cytotoxic activity IC50, MDA-MB-231
Summary of the method: as §1

FGFR1 tyrosine kinase = FGFR1 tyrosine kinase (Homo sapiens, UniProt P11362); assay: ADP-Glo kinase assay, FGFR1; type: biochemical; conditions: for inhibition at 1 µM: read-out: % inhibition of FGFR1
FGFR1 tyrosine kinase, sequence (P11362 22-822): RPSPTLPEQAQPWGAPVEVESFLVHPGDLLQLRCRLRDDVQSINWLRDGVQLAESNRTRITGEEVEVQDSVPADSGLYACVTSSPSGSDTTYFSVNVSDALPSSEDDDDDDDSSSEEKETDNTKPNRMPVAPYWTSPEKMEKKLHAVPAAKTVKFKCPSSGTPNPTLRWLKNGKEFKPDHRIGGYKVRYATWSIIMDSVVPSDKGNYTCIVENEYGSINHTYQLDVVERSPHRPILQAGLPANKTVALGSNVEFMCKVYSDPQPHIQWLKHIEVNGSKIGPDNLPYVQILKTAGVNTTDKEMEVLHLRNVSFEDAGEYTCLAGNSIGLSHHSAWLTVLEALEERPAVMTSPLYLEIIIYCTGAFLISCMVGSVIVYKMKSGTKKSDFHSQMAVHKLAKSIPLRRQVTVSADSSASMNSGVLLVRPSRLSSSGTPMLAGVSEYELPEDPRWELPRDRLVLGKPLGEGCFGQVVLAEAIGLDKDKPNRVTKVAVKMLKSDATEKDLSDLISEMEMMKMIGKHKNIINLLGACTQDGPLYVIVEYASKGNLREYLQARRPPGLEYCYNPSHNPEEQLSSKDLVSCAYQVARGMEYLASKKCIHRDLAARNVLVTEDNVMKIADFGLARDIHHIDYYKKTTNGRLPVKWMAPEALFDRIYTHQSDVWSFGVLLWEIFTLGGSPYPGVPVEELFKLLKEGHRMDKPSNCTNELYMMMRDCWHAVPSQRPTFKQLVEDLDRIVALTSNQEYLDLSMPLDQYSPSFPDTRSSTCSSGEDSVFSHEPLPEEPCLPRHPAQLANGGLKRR

[5] = system: MOLT-3 lymphoblastic leukemia cell line; assay: Cytotoxicity assay; type: cell-based; conditions: Homo sapiens, MOLT-3, 48 h, read-out: Cytotoxic activity IC50, MOLT-3
Summary of the method: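 MOLT-3 cells received an equal volume of additional medium with serial dilutions of the test compound to reach the final concentrations. DMSO served as the negative control and etoposide and/or doxorubicin as the positive control. After a further 48 h incubation, surviving cells were counted by XTT. IC50 is the concentration inhibiting growth by 50% versus the DMSO control.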

[6] = system: HuCCA-1 cholangiocarcinoma cell line; assay: Cytotoxicity assay; type: cell-based; conditions: Homo sapiens, HuCC-A1, 48 h, read-out: Cytotoxic activity IC50, HuCCA-1
Summary of the method: as §1

[7] = read-out: Cytotoxic activity IC50, HepG2
[8] = read-out: Cytotoxic activity IC50, A549
[9] = read-out: Cytotoxic activity, HepG2 (class NC)

SMILES | IC50 [1, 7] | IC50 [2, 8] | IC50 at 48 h (Cytotoxicity assay) | IC50 [3] | IC50 [4] | IC50 (FGFR1 tyrosine kinase) | inhibition at 1 µM (FGFR1 tyrosine kinase) | IC50 [5] | IC50 [6] | Cytotoxic activity IC50, HepG2 [1] | IC50 [1, 9] | Cytotoxic activity IC50, A549 ([2]; A549, 48 h, MTT) | IC50 ([2]; read-out: Cytotoxic activity, A549 (class NC))
O=C(/C=C/c1ccc(O)cc1)c1ccc(NC2=C(Cl)C(=O)c3ccccc3C2=O)cc1 [Compound 10, (E)-2-Chloro-3-((4-(3-(4-hydroxyphenyl)acryloyl)phenyl)amino)naphthalene-1,4-dione] | 57500 ± 1280 nM | 44200 ± 4060 nM | 8310 ± 3300 nM | 3210 ± 60 nM | 1370 ± 70 nM | 3.13 ± 0.67 nM | > 70% | 2350 ± 390 nM | 7700 ± 2850 nM | – | – | – | –
O=C(/C=C/c1ccc(O)cc1)c1cccc(NC2=C(Cl)C(=O)c3ccccc3C2=O)c1 [Compound 5, (E)-2-Chloro-3-((3-(3-(4-hydroxyphenyl)acryloyl)phenyl)amino)naphthalene-1,4-dione] | 13070 ± 120 nM | 31900 ± 3710 nM | 11000 ± 990 nM | 5750 nM | 3330 ± 80 nM | 0.33 ± 0.01 nM | > 70% | 2190 ± 260 nM | 5650 ± 80 nM | – | – | – | –
COc1cc(/C=C/C(=O)c2cccc(NC3=C(Cl)C(=O)c4ccccc4C3=O)c2)cc(OC)c1OC [Compound 3, (E)-2-Chloro-3-((3-(3-(3,4,5-trimethoxyphenyl)acryloyl)phenyl)amino)naphthalene-1,4-dione] | 16900 ± 740 nM | 51600 ± 10300 nM | 2520 ± 260 nM | 1150 ± 80 nM | 1050 ± 40 nM | – | – | 990 ± 120 nM | 4720 ± 480 nM | – | – | – | –
COc1ccc(/C=C/C(=O)c2cccc(NC3=C(Cl)C(=O)c4ccccc4C3=O)c2)c(OC)c1OC [Compound 2, (E)-2-Chloro-3-((3-(3-(2,3,4-trimethoxyphenyl)acryloyl)phenyl)amino)naphthalene-1,4-dione] | 16300 ± 440 nM | 33500 ± 170 nM | 2600 ± 40 nM | 2320 ± 80 nM | 1790 ± 120 nM | 1.5 ± 0.28 nM | > 70% | 1810 ± 50 nM | 8870 ± 1030 nM | – | – | – | –
COc1cccc(/C=C/C(=O)c2ccc(NC3=C(Cl)C(=O)c4ccccc4C3=O)cc2)c1 [Compound 6, (E)-2-Chloro-3-((4-(3-(3-methoxyphenyl)acryloyl)phenyl)amino)naphthalene-1,4-dione] | 6880 ± 2720 nM | 13500 ± 1490 nM | 2690 ± 150 nM | 2100 ± 120 nM | 1310 ± 30 nM | – | – | 1780 ± 60 nM | 11100 ± 370 nM | – | – | – | –
COc1cccc(/C=C/C(=O)c2cccc(NC3=C(Cl)C(=O)c4ccccc4C3=O)c2)c1OC [Compound 1, (E)-2-Chloro-3-((3-(3-(2,3-dimethoxyphenyl)acryloyl)phenyl)amino)naphthalene-1,4-dione] | 5130 ± 150 nM | 6120 ± 1560 nM | 4960 ± 140 nM | 1810 ± 40 nM | 1080 ± 120 nM | 0.91 ± 0.08 nM | > 70% | 1240 ± 30 nM | 1160 ± 400 nM | – | – | – | –
COc1cc([C@@H]2c3cc4c(cc3[C@@H](O[C@@H]3O[C@@H]5CO[C@@H](C)O[C@H]5[C@H](O)[C@H]3O)[C@H]3COC(=O)[C@H]23)OCO4)cc(OC)c1O [etoposide, reference compound] | 33980 ± 10 nM | – | – | – | – | – | – | 41 ± 3 nM | – | – | – | – | –
COc1ccc(/C=C/C(=O)c2ccc(NC3=C(Cl)C(=O)c4ccccc4C3=O)cc2)cc1OC [Compound 7, (E)-2-Chloro-3-((4-(3-(3,4-dimethoxyphenyl)acryloyl)phenyl)amino)naphthalene-1,4-dione] | – | 62060 ± 140 nM | 2930 ± 160 nM | 1860 ± 60 nM | 1160 ± 30 nM | 0.85 ± 0.08 nM | > 70% | 1270 ± 120 nM | 7320 ± 370 nM | inactive | > 50 µg/mL | – | –
COc1ccc(/C=C/C(=O)c2ccc(NC3=C(Cl)C(=O)c4ccccc4C3=O)cc2)cc1O [Compound 9, (E)-2-Chloro-3-((4-(3-(3-hydroxy-4-methoxyphenyl)acryloyl)phenyl)amino)naphthalene-1,4-dione] | – | – | 14940 ± 90 nM | 24000 ± 1610 nM | 6810 ± 520 nM | 0.5 ± 0.04 nM | – | 830 ± 10 nM | 6850 ± 1200 nM | inactive | > 50 µg/mL | inactive | > 50 µg/mL
COc1cccc2c1C(=O)c1c(O)c3c(c(O)c1C2=O)C[C@@](O)(C(=O)CO)C[C@@H]3O[C@H]1C[C@H](N)[C@H](O)[C@H](C)O1 [doxorubicin, reference compound] | 570 ± 50 nM | 370 ± 20 nM | 2790 ± 110 nM | 840 ± 10 nM | 1840 ± 130 nM | – | – | – | 420 ± 20 nM | – | – | – | –
COc1cc(/C=C/C(=O)c2cccc(NC3=C(Cl)C(=O)c4ccccc4C3=O)c2)cc(OC)c1O [Compound 4, (E)-2-Chloro-3-((3-(3-(4-hydroxy-3,5-dimethoxyphenyl)acryloyl)phenyl)amino)naphthalene-1,4-dione] | 12800 ± 420 nM | 25000 ± 4220 nM | 2900 ± 480 nM | 2120 ± 110 nM | 1430 ± 110 nM | 0.96 ± 0.05 nM | > 70% | 1100 ± 140 nM | 7060 ± 1360 nM | – | – | – | –
COc1cc(/C=C/C(=O)c2ccc(NC3=C(Cl)C(=O)c4ccccc4C3=O)cc2)cc(OC)c1OC [Compound 8, (E)-2-Chloro-3-((4-(3-(3,4,5-trimethoxyphenyl)acryloyl)phenyl)amino)naphthalene-1,4-dione] | 10870 ± 10 nM | 25800 ± 3550 nM | 2920 ± 360 nM | 1610 ± 70 nM | 1090 ± 20 nM | 1.69 ± 0.71 nM | – | 810 ± 20 nM | 4720 ± 330 nM | – | – | – | –
